FID counter – counter-screen for HCV NS3 helicase inhibitors: DNA intercalator displacement; AID 1845; inhibition, % at 7.9 µM; 290,000 tested, 0.17% active; DNA fluorescent intercalator displacement, fluorescence; in the data active means inhibition above about 37%;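 further: higher means more ethidium bromide displaced from hairpin DNA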
HCV core dimer – blocks dimerization of HCV core protein; TR-FRET GST/Flag-core106 dimerization, 1536-well; inhibition, % at 5 µM; 300,000 tested, 0.33% active; AID 1899;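 active means inhibition above the mean of all tested compounds plus 3 SD, set per screening campaign, cut at about 45% in these data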
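Assay system – GST-tagged and Flag-tagged HCV core protein residues 1-106 · Quantity – core106 proteins, GST 13.5 nM and Flag 17 nM · Benchmarks – unlabelled core106 and no-GST-core106 wells · Read-out basis – percent inhibition of core106 dimerization signal · Detection – time-resolved FRET, ex 340 nm, em 617 and 671 nm · Schedule – 4 h at 22.5 °C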
HCV NS3 hel inh – blocks Hepatitis C virus NS3 helicase unwinding; NS3 helicase DNA unwinding, Cy5 molecular beacon fluorescence; inhibition, % at 10.9 µM; 290,000 tested, 0.56% active;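 active means inhibition above the mean of all tested compounds plus 3 SD, set per campaign, cut at about 35% in these data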
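Measured by: Cy5 fluorescence, 0 and 60 min reads / Assay system: NS3 helicase fragment of HCV / Control set: low DMSO, high thioflavine S at 110 µM / Times: 1 h reaction at 25 °C, ATP-initiated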
HSF1 inhib – HSF1 inhibition. NIH3T3-HGL HSE-luciferase, MG132-induced, luminescence 8 h; hits give low values. activity change, negative = inhibition, % at 7.5 µM (by protocol). 300,000 tested, 0.77% active. AID 2098;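 active means more than half of replicate wells show activity change below -50%, luminescence cut by over half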;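 further: luciferase reports HSF-1 transcriptional activity via heat shock element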
HSP90 refold inh – inhibitors of HSP90 luciferase refolding in rabbit reticulocyte lysate; inhibition, % at 5.6 µM; luciferase refolding luminescence, 3 h; 290,000 tested, 0.91% active; AID 1789;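 active means inhibition above the screen-wide mean plus 3 SD, computed separately per campaign, cut at about 16% in these data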;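 further: inhibitors lower the luminescence because luciferase stays unfolded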
HSF1 activator – increases HSF-1 driven luciferase reporter signal; NIH3T3-HGL HSF-1 luciferase reporter, MG132, 8 h; 100% = twice DMSO control signal; activation, % at 9 µM; 300,000 tested, 1.7% active;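 active means mean replicate activation of at least 50% with a set share of replicates each reaching 50%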
Of the large screens only hits and unclear results are named; the others gave an inactive call. An excerpt weighted towards active compounds, which were near 3.9% of everything screened.

COc1cccc(/C=C2\SC(=S)N(CCCC(=O)N3CCCCC3)C2=O)c1	HSF1 activator 55.5
Cc1ccc(-c2csc(NC(=O)c3ccco3)n2)cc1C	HSF1 activator 62
COc1ccc(CCNC(=O)CSc2nnc3ccc(-c4cccnc4)nn23)cc1	none
O=C(O)C12CC3CC(C1)CC(n1ncc(N4CCN(c5ccccc5)CC4)c(Cl)c1=O)(C3)C2	none
O=S(=O)(c1ccc2nc(-c3ccco3)c(-c3ccco3)nc2c1)N1CCOCC1	HCV core dimer 58.6
CCOC(=O)c1c(C)nn(-c2ccc(NC(=O)CSCC(=O)O)cc2)c1C	none
COC(=O)c1ccc(Cn2nnc3c(=O)[nH]c(C4CCCN(S(=O)(=O)c5ccc(C)cc5)C4)nc32)cc1 (centres undefined)	none
Cc1ccc(C2=NOC(=O)/C2=C\C=C\c2ccccc2)cc1	HSF1 activator 133.2 (no result: HCV core dimer)
CCOc1ccc(/C=N/NC(=O)c2ccc(Cn3cc([N+](=O)[O-])cn3)o2)cc1	HSF1 inhib -55
Cc1ccc(S(=O)(=O)/N=C2/C=C(C3C(=O)CC(C)(C)CC3=O)C(=O)c3ccccc32)cc1	none
CC(=O)c1sc(C(C)(C)C)cc1NC(=O)c1ccccc1C(=O)O	none
Clc1ccccc1CN(Cc1ccco1)Cc1nnnn1C1CCCC1	HSF1 activator 69.4
CCC(C)NC(=O)CSc1nnc(-c2c[nH]c3ccccc23)o1 (centres undefined)	HSP90 refold inh 16.7
O=C(COc1ccc(Br)cc1Cl)NC(=O)NCc1ccccc1	HSF1 activator 66.9
NNC(=O)c1nn(-c2ccc(Cl)cc2)cc1O	HSF1 inhib -70
FC(F)(F)c1cccc(Sc2nc(-c3ccccc3)nnc2C(F)(F)F)c1	none
CCCCCOC(=O)C1=C(C)NC(=O)NC1c1ccc([N+](=O)[O-])cc1 (centres undefined)	HSF1 activator 63
COc1ccc(S(=O)(=O)N(NC2=NS(=O)(=O)c3ccccc32)C(=O)C(C)C)cc1	none
O=C(CCN1CCc2ccccc2CC1)c1ccc2c(c1)OCCO2	HSF1 activator 82.2
Cc1nn(-c2nc3ccccc3[nH]2)c(N)c1-c1ccccc1	HSF1 activator 71.4
C(=N\C(/N=C/c1ccco1)c1ccco1)/c1ccco1	HSF1 activator 80.6
COc1cccc(CN(C)CC(=O)Nc2c(C)cccc2C(C)C)c1	none
Cc1ccc(Oc2ccccc2/C=C2\SC(=O)N(C)C2=O)cc1	none
O=C(Nc1ccc(Cl)cc1)[C@@H]1[C@@H]2C(=O)N(c3ccc4ccccc4c3)C(=O)[C@@H]2[C@H]2C=CC=NN21	HCV core dimer 59.6
CC(/C=C/c1ccc2c(c1)OCO2)=N\NC(=O)COc1ccccc1C	none
CNC(=O)c1c(NC(=O)c2nc3ccccc3s2)sc2c1CCC2	HSF1 activator 55
CN(c1ccccc1)c1nc(N)c([N+](=O)[O-])c(N2CCCCCC2)n1	HSF1 activator 78
Cc1ccc(NC(=O)c2snc3ccc(Cl)cc23)cc1C	HSF1 activator 56
CC(Oc1ccc(Cl)cc1)C(=O)/C=C/N(C)C (centres undefined)	HSF1 activator 54
Cc1ccc(NC(=O)c2cc(-c3ccco3)on2)cc1	none
O=C(Nc1ccc(N2CCCCC2)cc1)c1ccccc1	HSP90 refold inh 28
CCCCCC[n+]1c(-c2ccccc2)csc1Nc1ccccc1	HSF1 activator 63
Cc1ccc(C(=O)NC(=S)NCC2CCCO2)cc1 (centres undefined)	HSF1 activator 89
Cc1cc(C)nc(Sc2ccc([N+](=O)[O-])cc2[N+](=O)[O-])n1	HSF1 activator 66
O=C(Nc1nc2ccccc2[nH]1)C1CC1	none
COc1cc2ccccc2cc1C(=O)Nc1ccc(O)cc1	none
CCOC(=O)c1nsnc1NCCSC(=N)N	none
CC(Oc1ccc(Br)cc1)C(=O)O/N=C(\N)c1ccncc1 (centres undefined)	none
CCOc1cc(N2CCOCC2)c(OCC)cc1NC(=O)c1cc(-c2ccco2)nc2ccccc12	HSF1 inhib -77
CCN(CC)S(=O)(=O)c1cccc(-c2nnc(SC(C)C(N)=O)n2CCc2ccccc2)c1 (centres undefined)	none
O=C(CSc1cccc[n+]1[O-])c1cc(Cl)ccc1Cl	HSF1 activator 169.8
CSc1ccc(Cl)c(C(=O)N(C)CC(=O)Nc2ccc(N3CCOCC3)cc2)c1	none (no result: FID counter, HCV NS3 hel inh, HSP90 refold inh)
O=C(CSc1cccs1)Nc1ccc2ccccc2c1	HSF1 activator 57
O=C(CCSc1ccc(Cl)cc1)c1ccco1	none
Cc1c(NC(=O)Nc2ccc([N+](=O)[O-])cc2)c(=O)n(-c2ccccc2)n1C	HSF1 activator 57.9
Cn1c(CCN2CCCCC2)nc2cc(NC(=O)Nc3ccccc3)ccc21	HSF1 activator 57.5
COCCN(C(=S)Nc1c(C)cc(C)cc1C)C(C)c1cccnc1 (centres undefined)	none
O=C(CCCCCn1c(=S)[nH]c2cc3c(cc2c1=O)OCO3)N1CCN(C(=O)c2ccco2)CC1	HSF1 inhib -67
COC(=O)c1sc(N2C(=O)C(O)=C(C(=O)c3ccc(C)o3)C2c2cccs2)nc1C (centres undefined)	none
C[C@]12CC[C@@H]3c4ccc(O[C@@H]5O[C@H](C(=O)O)[C@@H](O)[C@H](O)[C@H]5O)cc4CC[C@H]3[C@@H]1C[C@@H](O)[C@@H]2O	HSF1 inhib -54 (no result: FID counter, HCV NS3 hel inh, HSP90 refold inh)
CCC(=O)Nc1ccc(C(=O)OCc2ccccc2Cl)cc1	HSF1 activator 116
C#CCNC(=O)C1=C[C@H](c2ccc(C(F)(F)F)cc2)[C@@H](CCCO)[C@H](OCC)O1	none
CCOC(=O)Cn1nc(C)c(NC(=O)COc2ccc([N+](=O)[O-])cc2)c1C	HSF1 inhib -53
CCOc1ccc(/C=N/NC(=O)c2ccc(Cn3cc(Br)cn3)o2)cc1	none
C(=N\N1CCN(Cc2cccc3ccccc23)CC1)/c1cccnc1	HSF1 activator 62
Cc1cc(C)cc(COc2ccc3c(C)c(CC(=O)O)c(=O)oc3c2C)c1	none
CS(=O)(=O)N(CC(=O)N1CCN(c2ccccc2)CC1)c1ccccc1Cl	none
NC(=O)c1nsc(C(=O)N(c2ccc(F)cc2)C(C(=O)NCC2CCCO2)c2c[nH]c3ccccc23)c1N (centres undefined)	none
Cc1nc2c(ncn2-c2ccccc2)c(=O)n1NC(=O)CN1CCOCC1	HSF1 inhib -57
N=c1sccn1CC(=O)Nc1cc(Cl)ccc1Oc1ccccc1	HSF1 activator 79.4
CC(C)(C)NC(=O)NC(=O)COc1ccc(Br)cc1Br	HSF1 activator 74.2
CC(=O)c1ccc(NC(=O)CCC(=O)OCC(F)(F)C(F)F)cc1	HSP90 refold inh 16.6
COc1ccccc1N1CCN(C(=O)c2cc3c(s2)CCC3)CC1	HCV core dimer 74
O=C(COC(=O)c1ccncc1)Nc1cccc(Cl)c1	HCV core dimer 46 (no result: HSF1 inhib, HSF1 activator)
Cc1cccc(CSCc2ccc(C(=O)NC3CCCC3)o2)c1	none
CC(C)n1nc(C(=O)Nc2cccc(S(=O)(=O)NCc3ccco3)c2)c2ccccc2c1=O	none
O=C(NC(=S)Nc1ccc(CN2CCCCC2)cc1)c1cccc(OCc2ccccc2)c1	none
Oc1ccc(/C=N/Nc2ccnc3cc(Cl)ccc23)c(O)c1	HSF1 activator 100
Cc1cc(/C=C2/SC(=S)N(c3cccc(C(F)(F)F)c3)C2=O)c(C)n1-c1cccnc1	none
CCCN1CN=C(NS(=O)(=O)c2ccc(C)cc2)NC1	none

Compound activity from PubChem BioAssay.
